Measurements as given in ChEMBL document CHEMBL1147076, “Antitumor activity of MLN8054, an orally active small-molecule inhibitor of Aurora A kinase” (Proc Natl Acad Sci U S A, 2007).
Calls of active or inactive are those of the source. The rule behind the calls is not given here.

Key:
[1] = molecular target: Protein kinase C beta type (Homo sapiens) (UniProt P05771); assay: Activity of human PKC-beta-2 kinase at 1 uM
Outline: (§1)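 Single-point screen in a 226-kinase panel run by an outside service. Test compound at 1 μM with ATP at 10 μM in every assay. Other assay conditions are not given.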

DLD-1 = assay: Antiproliferative activity against human DLD1 cells after 96 hrs by BrdU cell proliferation ELISA; format: functional, cell-based; conditions: DLD-1, 96 h
Outline: (§2)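 BrdU incorporation proliferation assay on cultured human tumor lines; IC50 values derived from growth inhibition.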

[2] = molecular target: Vascular endothelial growth factor receptor 1 (Homo sapiens) (UniProt P17948); assay: Activity of human Flt1 kinase at 1 uM
Outline: (§3)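 Single-point kinase profiling: each kinase in a 226-kinase panel tested with compound at 1 μM and ATP at 10 μM in every assay, run by an external screening service.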

[3] = molecular target: Serine/threonine-protein kinase PAK 2 (Homo sapiens) (UniProt Q13177); assay: Activity of human PAK2 kinase at 1 uM; outline: as §1
Chain of Serine/threonine-protein kinase PAK 2 (Homo sapiens) (Q13177 whole entry): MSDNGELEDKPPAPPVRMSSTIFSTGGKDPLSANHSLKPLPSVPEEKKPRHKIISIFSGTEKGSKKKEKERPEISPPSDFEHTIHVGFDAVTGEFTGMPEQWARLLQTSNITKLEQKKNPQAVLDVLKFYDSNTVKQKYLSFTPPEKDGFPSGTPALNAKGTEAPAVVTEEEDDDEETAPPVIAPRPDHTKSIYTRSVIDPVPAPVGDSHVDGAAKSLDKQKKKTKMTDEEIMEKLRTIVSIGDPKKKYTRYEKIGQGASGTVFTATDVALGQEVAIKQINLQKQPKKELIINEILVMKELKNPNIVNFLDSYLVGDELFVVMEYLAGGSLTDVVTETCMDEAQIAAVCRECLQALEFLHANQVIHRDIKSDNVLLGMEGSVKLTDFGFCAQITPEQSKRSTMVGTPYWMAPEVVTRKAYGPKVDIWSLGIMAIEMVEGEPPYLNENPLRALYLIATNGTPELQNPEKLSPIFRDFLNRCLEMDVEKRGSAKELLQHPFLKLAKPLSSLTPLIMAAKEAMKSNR

[4] = molecular target: Interleukin-1 receptor-associated kinase 4 (Homo sapiens) (UniProt Q9NWZ3); assay: Activity of human IRAK4 kinase at 1 uM
[5] = molecular target: Macrophage colony-stimulating factor 1 receptor (Homo sapiens) (UniProt P07333); assay: Activity of human FMS kinase at 1 uM
PC-3 [6] = assay: Induction of apoptosis in human PC3 cells assessed as PARP cleavage at 1 uM after 24 hrs by Western blot method; format: functional, cell-based
Homo sapiens [7] = species on record: Homo sapiens; assay: Activity of human CDK5/p25 kinase at 1 uM
[8] = molecular target: Ribosomal protein S6 kinase alpha-3 (Homo sapiens) (UniProt P51812); assay: Activity of human Rsk2 kinase at 1 uM; outline: as §1
[9] = molecular target: Serine/threonine-protein kinase STK11 (Homo sapiens) (UniProt Q15831); assay: Activity of human LKB1 kinase at 1 uM
Chain of Serine/threonine-protein kinase STK11 (Homo sapiens) (Q15831 whole entry): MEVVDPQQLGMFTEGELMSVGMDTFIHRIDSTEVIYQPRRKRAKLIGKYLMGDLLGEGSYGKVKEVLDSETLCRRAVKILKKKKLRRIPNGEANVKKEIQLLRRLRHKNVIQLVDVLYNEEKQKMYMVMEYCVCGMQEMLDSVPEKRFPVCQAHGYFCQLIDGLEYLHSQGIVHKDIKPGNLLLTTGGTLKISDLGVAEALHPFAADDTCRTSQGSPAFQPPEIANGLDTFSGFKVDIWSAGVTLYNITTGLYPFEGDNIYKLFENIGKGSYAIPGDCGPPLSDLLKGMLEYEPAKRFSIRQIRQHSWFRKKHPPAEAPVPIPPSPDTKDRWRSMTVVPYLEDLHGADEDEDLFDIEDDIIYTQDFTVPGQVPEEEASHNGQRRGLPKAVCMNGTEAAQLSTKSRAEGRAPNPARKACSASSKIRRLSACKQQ

[10] = molecular target: Maternal embryonic leucine zipper kinase (Homo sapiens) (UniProt Q14680); assay: Activity of human MELK kinase at 1 uM; outline: as §3
[11] = molecular target: Mitogen-activated protein kinase 13 (Homo sapiens) (UniProt O15264); assay: Activity of human SAPK4 kinase at 1 uM; outline: as §1
[12] = molecular target: Serine/threonine-protein kinase PAK 6 (Homo sapiens) (UniProt Q9NQU5); assay: Activity of human PAK6 kinase at 1 uM; outline: as §1
[13] = molecular target: Tyrosine-protein kinase FRK (Homo sapiens) (UniProt P42685); assay: Activity of human PTK5 kinase at 1 uM; outline: as §1
[14] = molecular target: Serine/threonine-protein kinase Nek7 (Homo sapiens) (UniProt Q8TDX7); assay: Activity of human NEK7 kinase at 1 uM; outline: as §1
[15] = molecular target: Serine/threonine-protein kinase BRSK1 (Homo sapiens) (UniProt Q8TDC3); assay: Activity of human BrSK1 kinase at 1 uM
Chain of Serine/threonine-protein kinase BRSK1 (Homo sapiens) (Q8TDC3 whole entry): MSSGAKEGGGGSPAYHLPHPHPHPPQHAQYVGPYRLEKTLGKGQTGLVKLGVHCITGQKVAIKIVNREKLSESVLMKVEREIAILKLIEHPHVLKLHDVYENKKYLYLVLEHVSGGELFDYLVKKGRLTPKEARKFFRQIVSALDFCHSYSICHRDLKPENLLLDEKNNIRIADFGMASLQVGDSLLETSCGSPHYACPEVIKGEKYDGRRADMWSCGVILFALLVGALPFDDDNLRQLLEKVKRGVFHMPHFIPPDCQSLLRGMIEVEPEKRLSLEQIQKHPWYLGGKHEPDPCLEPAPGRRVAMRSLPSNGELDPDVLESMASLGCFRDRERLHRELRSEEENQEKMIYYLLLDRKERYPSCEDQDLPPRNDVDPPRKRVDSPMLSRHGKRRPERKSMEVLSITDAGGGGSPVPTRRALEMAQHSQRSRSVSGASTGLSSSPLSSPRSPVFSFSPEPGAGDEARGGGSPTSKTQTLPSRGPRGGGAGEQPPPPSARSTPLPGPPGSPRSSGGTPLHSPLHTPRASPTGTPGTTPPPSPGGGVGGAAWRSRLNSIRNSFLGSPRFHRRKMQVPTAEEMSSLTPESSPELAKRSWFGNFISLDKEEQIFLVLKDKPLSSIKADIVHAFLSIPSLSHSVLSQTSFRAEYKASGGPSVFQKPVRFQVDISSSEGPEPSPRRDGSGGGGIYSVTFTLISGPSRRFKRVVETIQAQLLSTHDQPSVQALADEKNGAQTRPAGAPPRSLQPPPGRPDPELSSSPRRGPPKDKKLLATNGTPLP

[16] = molecular target: Proto-oncogene tyrosine-protein kinase receptor Ret (Homo sapiens) (UniProt P07949); assay: Activity of human Ret kinase at 1 uM
Outline: (§4)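 Single-concentration screen across a 226-kinase panel run by an outside provider; test compound at 1 μM with 10 μM ATP in every assay. Other conditions not detailed.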

[17] = Plasma concentration in human HCT116 cells xenografted in mouse at 30 mg/kg, po after 8 hrs; format: ADME, organism-based, HCT-116; parameters: dose 30 mg/kg, route oral
NCI-H460 = assay: Antiproliferative activity against human H460 cells after 96 hrs by BrdU cell proliferation ELISA; format: functional, cell-based; conditions: NCI-H460, 96 h; outline: as §2
[18] = molecular target: Fibroblast growth factor receptor 1 (Homo sapiens) (UniProt P11362); assay: Activity of human FGFR1 kinase at 1 uM; outline: as §3
Chain of Fibroblast growth factor receptor 1 (Homo sapiens) (P11362 22-822 limits assumed): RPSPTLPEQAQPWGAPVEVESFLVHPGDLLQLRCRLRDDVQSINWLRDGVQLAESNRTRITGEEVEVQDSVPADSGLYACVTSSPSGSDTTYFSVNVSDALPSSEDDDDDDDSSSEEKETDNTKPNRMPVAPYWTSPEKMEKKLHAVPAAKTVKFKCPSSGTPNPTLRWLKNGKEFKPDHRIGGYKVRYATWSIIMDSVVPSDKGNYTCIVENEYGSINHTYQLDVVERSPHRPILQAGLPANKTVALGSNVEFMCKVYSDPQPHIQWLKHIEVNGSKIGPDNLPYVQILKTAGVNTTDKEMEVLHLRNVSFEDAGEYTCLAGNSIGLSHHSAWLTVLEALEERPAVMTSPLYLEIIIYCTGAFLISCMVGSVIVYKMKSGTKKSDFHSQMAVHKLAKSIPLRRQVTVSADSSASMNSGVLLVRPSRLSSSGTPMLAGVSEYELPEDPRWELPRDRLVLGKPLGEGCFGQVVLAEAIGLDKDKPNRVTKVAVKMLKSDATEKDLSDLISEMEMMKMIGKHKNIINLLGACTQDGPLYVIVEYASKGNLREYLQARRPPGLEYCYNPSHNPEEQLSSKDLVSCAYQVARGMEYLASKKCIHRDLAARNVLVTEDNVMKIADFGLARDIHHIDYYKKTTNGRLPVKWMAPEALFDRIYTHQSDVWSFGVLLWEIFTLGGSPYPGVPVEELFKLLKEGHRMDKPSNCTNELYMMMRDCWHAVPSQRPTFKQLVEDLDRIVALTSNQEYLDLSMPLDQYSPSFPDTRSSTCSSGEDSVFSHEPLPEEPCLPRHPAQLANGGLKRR

[19] = molecular target: Tyrosine-protein kinase receptor UFO (Homo sapiens) (UniProt P30530); assay: Activity of human Axl kinase at 1 uM; outline: as §3
Chain of Tyrosine-protein kinase receptor UFO (Homo sapiens) (P30530 whole entry): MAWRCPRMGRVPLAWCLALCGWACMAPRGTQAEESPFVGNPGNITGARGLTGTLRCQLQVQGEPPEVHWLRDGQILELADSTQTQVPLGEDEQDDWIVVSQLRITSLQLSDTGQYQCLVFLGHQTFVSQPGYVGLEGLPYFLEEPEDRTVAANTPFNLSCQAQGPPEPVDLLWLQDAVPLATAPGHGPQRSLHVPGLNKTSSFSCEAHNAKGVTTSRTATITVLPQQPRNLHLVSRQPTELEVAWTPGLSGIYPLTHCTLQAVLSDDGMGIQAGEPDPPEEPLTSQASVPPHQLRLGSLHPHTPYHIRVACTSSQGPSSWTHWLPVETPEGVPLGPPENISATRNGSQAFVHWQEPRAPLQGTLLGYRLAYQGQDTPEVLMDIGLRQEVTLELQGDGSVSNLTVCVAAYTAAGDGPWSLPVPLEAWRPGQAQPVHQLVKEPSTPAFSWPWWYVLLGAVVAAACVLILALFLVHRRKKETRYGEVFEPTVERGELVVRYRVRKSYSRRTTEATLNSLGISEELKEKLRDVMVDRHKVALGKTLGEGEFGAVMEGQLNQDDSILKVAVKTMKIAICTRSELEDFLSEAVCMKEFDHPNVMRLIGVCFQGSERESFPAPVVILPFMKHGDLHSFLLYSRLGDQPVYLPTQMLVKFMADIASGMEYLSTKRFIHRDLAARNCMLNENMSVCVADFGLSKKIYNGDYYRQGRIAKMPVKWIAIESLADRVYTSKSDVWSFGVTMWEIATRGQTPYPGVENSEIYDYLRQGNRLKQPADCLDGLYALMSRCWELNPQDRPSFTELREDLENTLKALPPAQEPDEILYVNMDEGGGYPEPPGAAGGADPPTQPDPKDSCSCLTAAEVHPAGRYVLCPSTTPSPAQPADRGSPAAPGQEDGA

[20] = molecular target: cAMP-dependent protein kinase catalytic subunit PRKX (Homo sapiens) (UniProt P51817); assay: Activity of human PrKX kinase at 1 uM; outline: as §1
[21] = molecular target: Protein-tyrosine kinase 6 (Homo sapiens) (UniProt Q13882); assay: Activity of human BRK kinase at 1 uM
[22] = molecular target: Ephrin type-A receptor 1 (Homo sapiens) (UniProt P21709); assay: Inhibition of EphA1 kinase at 1 uM
Chain of Ephrin type-A receptor 1 (Homo sapiens) (P21709 whole entry): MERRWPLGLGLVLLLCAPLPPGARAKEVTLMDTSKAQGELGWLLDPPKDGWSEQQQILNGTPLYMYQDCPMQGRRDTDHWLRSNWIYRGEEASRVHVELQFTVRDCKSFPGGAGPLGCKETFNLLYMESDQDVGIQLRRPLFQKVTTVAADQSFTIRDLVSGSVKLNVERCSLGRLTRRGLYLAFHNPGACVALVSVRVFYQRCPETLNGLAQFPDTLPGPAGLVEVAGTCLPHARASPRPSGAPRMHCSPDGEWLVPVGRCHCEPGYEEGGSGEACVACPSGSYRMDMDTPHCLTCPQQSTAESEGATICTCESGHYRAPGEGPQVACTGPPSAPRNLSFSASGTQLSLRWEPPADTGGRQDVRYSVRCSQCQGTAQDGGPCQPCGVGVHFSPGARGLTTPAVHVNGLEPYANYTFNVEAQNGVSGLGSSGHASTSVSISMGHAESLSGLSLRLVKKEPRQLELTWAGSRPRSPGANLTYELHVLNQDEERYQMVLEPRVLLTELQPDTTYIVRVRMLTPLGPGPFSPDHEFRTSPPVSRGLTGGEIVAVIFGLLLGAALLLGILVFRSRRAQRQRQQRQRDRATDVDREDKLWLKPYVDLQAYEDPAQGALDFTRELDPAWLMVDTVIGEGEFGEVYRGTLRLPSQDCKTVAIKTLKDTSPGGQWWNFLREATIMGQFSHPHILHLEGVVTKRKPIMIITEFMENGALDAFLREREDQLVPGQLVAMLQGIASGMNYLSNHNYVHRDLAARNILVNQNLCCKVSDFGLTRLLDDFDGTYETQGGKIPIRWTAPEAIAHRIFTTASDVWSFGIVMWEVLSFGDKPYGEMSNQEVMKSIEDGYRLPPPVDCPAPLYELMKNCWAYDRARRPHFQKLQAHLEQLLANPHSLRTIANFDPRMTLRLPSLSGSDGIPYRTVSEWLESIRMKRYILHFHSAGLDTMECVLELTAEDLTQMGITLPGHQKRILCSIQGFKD
Outline: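 Single-point screen within a 226-kinase panel, with compound at 1 μM and ATP at 10 μM in all assays.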

[23] = molecular target: ALK tyrosine kinase receptor (Homo sapiens) (UniProt Q9UM73); assay: Activity of human ALK kinase at 1 uM
[24] = molecular target: Cyclin-dependent kinase 2/cyclin A (Homo sapiens) (UniProt P24941+P20248+P78396); assay: Activity of human CDK2/cyclin A kinase at 1 uM; format: protein-complex assay
[25] = molecular target: Serine/threonine-protein kinase NLK (Homo sapiens) (UniProt Q9UBE8); assay: Activity of human NLK kinase at 1 uM; outline: as §1
[26] = molecular target: Mitogen-activated protein kinase 1 (ERK2) (Mus musculus) (UniProt P63085); assay: Activity of mouse MAPK2 kinase at 1 uM
Homo sapiens [27] = species on record: Homo sapiens; assay: Activity of human CDK5/p35 kinase at 1 uM
PC-3 [28] = assay: Cell cycle arrest in human PC3 cells by accumulation at G1 phase at 4 uM after 24 hrs by flow cytometry relative to control; format: functional
Outline: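 DNA content profiles by flow cytometry of PC-3 prostate tumor cells exposed to drug diluted in DMSO for 24 or 48 h. Phase distribution was compared with DMSO-treated control cells.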

PC-3 [29] = assay: Cell cycle arrest in human PC3 cells by accumulation at >4N phase at 1 uM after 24 hrs by flow cytometry relative to control; format: functional
[30] = molecular target: Mitogen-activated protein kinase 8 (Homo sapiens) (UniProt P45983); assay: Activity of human JNK1-alpha-1 kinase at 1 uM; outline: as §3
[31] = Inhibition of CDK2E by radioactive flashplate assay
[32] = molecular target: Homeodomain-interacting protein kinase 2 (Homo sapiens) (UniProt Q9H2X6); assay: Activity of human HIPK2 kinase at 1 uM; outline: as §3
[33] = molecular target: Ephrin type-A receptor 1 (Homo sapiens) (UniProt P21709); assay: Activity of human EphA1 kinase at 1 uM; outline: as §3
[34] = molecular target: SRSF protein kinase 1 (Homo sapiens) (UniProt Q96SB4); assay: Activity of human SRPK1 kinase at 1 uM; outline: as §4
[35] = molecular target: Phosphorylase b kinase gamma catalytic chain, liver/testis isoform (Homo sapiens) (UniProt P15735); assay: Activity of human PhKgamma2 kinase at 1 uM; outline: as §1
[36] = molecular target: RAC-beta serine/threonine-protein kinase (Homo sapiens) (UniProt P31751); assay: Activity of human PKBbeta kinase at 1 uM; outline: as §1
Chain of RAC-beta serine/threonine-protein kinase (Homo sapiens) (P31751 whole entry): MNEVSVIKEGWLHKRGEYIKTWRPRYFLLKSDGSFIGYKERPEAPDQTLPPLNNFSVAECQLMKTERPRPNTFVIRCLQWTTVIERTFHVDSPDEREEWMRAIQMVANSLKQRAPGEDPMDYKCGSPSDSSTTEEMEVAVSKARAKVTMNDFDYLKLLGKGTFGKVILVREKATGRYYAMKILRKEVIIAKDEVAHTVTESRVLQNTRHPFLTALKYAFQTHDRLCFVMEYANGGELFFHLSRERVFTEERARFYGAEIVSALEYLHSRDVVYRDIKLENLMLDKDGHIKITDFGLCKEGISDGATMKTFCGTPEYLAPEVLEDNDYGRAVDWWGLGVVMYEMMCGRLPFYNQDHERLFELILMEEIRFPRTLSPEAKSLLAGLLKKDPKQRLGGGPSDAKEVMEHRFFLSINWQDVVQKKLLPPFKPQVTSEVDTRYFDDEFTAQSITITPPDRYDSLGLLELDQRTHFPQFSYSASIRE

PC-3 [37] = assay: Antiproliferative activity against human PC3 cells after 96 hrs by BrdU cell proliferation ELISA; format: functional, cell-based; conditions: PC-3, 96 h; outline: as §2
[38] = molecular target: G protein-coupled receptor kinase 6 (Homo sapiens) (UniProt P43250); assay: Activity of human GRK6 kinase at 1 uM
[39] = molecular target: Serine/threonine-protein kinase Sgk2 (Homo sapiens) (UniProt Q9HBY8); assay: Activity of human SGK2 kinase at 1 uM; outline: as §1
[40] = molecular target: Ephrin type-B receptor 3 (Homo sapiens) (UniProt P54753); assay: Activity of human EphB3 kinase at 1 uM

In the case of `O=C(O)c1ccc(Nc2ncc3c(n2)-c2ccc(Cl)cc2C(c2c(F)cccc2F)=NC3)cc1` [MLN-8054], the Activity [1] is reported as 100%, the IC50 (DLD-1) is reported as 1430 nM and the Activity [2] is reported as 65%. It also gave an Activity [3] of 100%, an Activity [4] of 97% and an Activity [5] of 95%. The Activity (PC-3 [6]) was “Active”, the Activity (Homo sapiens [7]) was 94% and the Activity [8] was 76%. It also gave an Activity [9] of 101%, an Activity [10] of 79% and an Activity [11] of 87%. It also gave an Activity [12] of 108%, an Activity [13] of 90% and an Activity [14] of 99%. For the same compound, the Activity [15] was 92%, the Activity [16] was 80% and the concentration at 8 h [17] was 7.4 µM. The IC50 (NCI-H460) was 110 nM, the Activity [18] was 43% and the Activity [19] was 41%. For the same compound, the Activity [20] was 99%, the Activity [21] was 104% and the inhibition [22] was 71%. For the same compound, the Activity [23] was 95%, the Activity [24] was 96% and the Activity [25] was 104%. For the same compound, the Activity [26] was 105%, the Activity (Homo sapiens [27]) was 100% and the Activity (PC-3 [28]) was 23%. For the same compound, the Activity (PC-3 [29]) was 3.7%, the Activity [30] was 122% and the IC50 [31] was over 100000 nM. It also gave an Activity [32] of 112%, an Activity [33] of 29% and an Activity [34] of 105%. The Activity [35] was 98%, the Activity [36] was 104% and the IC50 (PC-3 [37]) was 790 nM. It also gave an Activity [38] of 110%, an Activity [39] of 100% and an Activity [40] of 95%.
